# Measured values taken from ChEMBL document CHEMBL1143805, “Synthesis and antimicrobial activities of some novel 1,2,4-triazolo[3,4-b]-1,3,4-thiadiazoles and 1,2,4-triazolo[3,4-b]-1,3,4-thiadiazines carrying thioalkyl and sulphonyl phenoxy moieties” (2007).
# Test system: Escherichia coli
# Experiment: Antibacterial activity against Escherichia coli ATCC 25922
# Assay type: functional
# Settings: not given
# In short: (§1)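 MIC by serial dilution in Mueller-Hinton broth tubes, pH adjusted to 5.0 with phosphate buffer. A standardized bacterial suspension was inoculated and incubated 16-18 h at 37 °C, and MIC was read as the lowest concentration with no visible growth. Zones were also measured in agar wells on seeded plates, with compounds in DMSO and a DMSO control, triplicate plates, 37 °C for 3-4 days.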
row,SMILES,inhibition zone (IZ) [mm]
1,CSc1ccc(OCc2nnc3sc(-c4ccccc4)nn23)cc1,16
2,CCSc1ccc(OCc2nnc3sc(-c4ccccc4N)nn23)cc1,<10
3,CS(=O)(=O)c1ccc(OCc2nnc3n2N=C(c2ccc(O)c(C(N)=O)c2)CS3)cc1,11
4,CS(=O)(=O)c1ccc(OCc2nnc3sc(-c4cccc(Cl)c4Cl)nn23)cc1,16
5,CS(=O)(=O)c1ccc(OCc2nnc3sc(-c4ccccc4)nn23)cc1,11
6,CSc1ccc(OCc2nnc3n2N=C(c2ccc(O)c(C(N)=O)c2)CS3)cc1,<10

# Same assay, conditions: Escherichia coli, ATCC 25922
row,MIC [µg/mL],SMILES
1,6.25,CSc1ccc(OCc2nnc3sc(-c4ccccc4)nn23)cc1
2,25,CCSc1ccc(OCc2nnc3sc(-c4ccccc4N)nn23)cc1
3,12.5,CS(=O)(=O)c1ccc(OCc2nnc3n2N=C(c2ccc(O)c(C(N)=O)c2)CS3)cc1
4,6.25,CS(=O)(=O)c1ccc(OCc2nnc3sc(-c4cccc(Cl)c4Cl)nn23)cc1
5,12.5,CS(=O)(=O)c1ccc(OCc2nnc3sc(-c4ccccc4)nn23)cc1
6,25,CSc1ccc(OCc2nnc3n2N=C(c2ccc(O)c(C(N)=O)c2)CS3)cc1

# Test system: Staphylococcus aureus
# Experiment: Antibacterial activity against Staphylococcus aureus ATCC 25923
# Assay type: functional
# Settings: not given
# In short: as §1
row,SMILES,inhibition zone (IZ) [mm]
1,CSc1ccc(OCc2nnc3sc(-c4ccccc4)nn23)cc1,16
2,CCSc1ccc(OCc2nnc3sc(-c4ccccc4N)nn23)cc1,<10
3,CS(=O)(=O)c1ccc(OCc2nnc3n2N=C(c2ccc(O)c(C(N)=O)c2)CS3)cc1,11
4,CS(=O)(=O)c1ccc(OCc2nnc3sc(-c4cccc(Cl)c4Cl)nn23)cc1,16
5,CS(=O)(=O)c1ccc(OCc2nnc3sc(-c4ccccc4)nn23)cc1,11
6,CSc1ccc(OCc2nnc3n2N=C(c2ccc(O)c(C(N)=O)c2)CS3)cc1,<10

# Same assay, conditions: Staphylococcus aureus, ATCC 25923
row,MIC [µg/mL],SMILES
1,6.25,CSc1ccc(OCc2nnc3sc(-c4ccccc4)nn23)cc1
2,25,CCSc1ccc(OCc2nnc3sc(-c4ccccc4N)nn23)cc1
3,12.5,CS(=O)(=O)c1ccc(OCc2nnc3n2N=C(c2ccc(O)c(C(N)=O)c2)CS3)cc1
4,6.25,CS(=O)(=O)c1ccc(OCc2nnc3sc(-c4cccc(Cl)c4Cl)nn23)cc1
5,12.5,CS(=O)(=O)c1ccc(OCc2nnc3sc(-c4ccccc4)nn23)cc1
6,25,CSc1ccc(OCc2nnc3n2N=C(c2ccc(O)c(C(N)=O)c2)CS3)cc1

# Test system: Pseudomonas aeruginosa
# Experiment: Antibacterial activity against Pseudomonas aeruginosa ATCC 27853
# Assay type: functional
# Settings: not given
# In short: as §1
row,SMILES,inhibition zone (IZ) [mm]
1,CSc1ccc(OCc2nnc3sc(-c4ccccc4)nn23)cc1,16
2,CCSc1ccc(OCc2nnc3sc(-c4ccccc4N)nn23)cc1,<10
3,CS(=O)(=O)c1ccc(OCc2nnc3n2N=C(c2ccc(O)c(C(N)=O)c2)CS3)cc1,11
4,CS(=O)(=O)c1ccc(OCc2nnc3sc(-c4cccc(Cl)c4Cl)nn23)cc1,16
5,CS(=O)(=O)c1ccc(OCc2nnc3sc(-c4ccccc4)nn23)cc1,11
6,CSc1ccc(OCc2nnc3n2N=C(c2ccc(O)c(C(N)=O)c2)CS3)cc1,<10

# Same assay, conditions: Pseudomonas aeruginosa, ATCC 27853
row,MIC [µg/mL],SMILES
1,6.25,CSc1ccc(OCc2nnc3sc(-c4ccccc4)nn23)cc1
2,25,CCSc1ccc(OCc2nnc3sc(-c4ccccc4N)nn23)cc1
3,12.5,CS(=O)(=O)c1ccc(OCc2nnc3n2N=C(c2ccc(O)c(C(N)=O)c2)CS3)cc1
4,6.25,CS(=O)(=O)c1ccc(OCc2nnc3sc(-c4cccc(Cl)c4Cl)nn23)cc1
5,12.5,CS(=O)(=O)c1ccc(OCc2nnc3sc(-c4ccccc4)nn23)cc1
6,25,CSc1ccc(OCc2nnc3n2N=C(c2ccc(O)c(C(N)=O)c2)CS3)cc1

# Test system: Klebsiella pneumoniae
# Experiment: Antibacterial activity against Klebsiella pneumoniae
# Assay type: functional
# Settings: not given
# In short: as §1
row,SMILES,inhibition zone (IZ) [mm]
1,CSc1ccc(OCc2nnc3sc(-c4ccccc4)nn23)cc1,16
2,CCSc1ccc(OCc2nnc3sc(-c4ccccc4N)nn23)cc1,<10
3,CS(=O)(=O)c1ccc(OCc2nnc3n2N=C(c2ccc(O)c(C(N)=O)c2)CS3)cc1,11
4,CS(=O)(=O)c1ccc(OCc2nnc3sc(-c4cccc(Cl)c4Cl)nn23)cc1,16
5,CS(=O)(=O)c1ccc(OCc2nnc3sc(-c4ccccc4)nn23)cc1,11
6,CSc1ccc(OCc2nnc3n2N=C(c2ccc(O)c(C(N)=O)c2)CS3)cc1,<10

# Same assay, conditions: Klebsiella pneumoniae
row,MIC [µg/mL],SMILES
1,6.25,CSc1ccc(OCc2nnc3sc(-c4ccccc4)nn23)cc1
2,25,CCSc1ccc(OCc2nnc3sc(-c4ccccc4N)nn23)cc1
3,12.5,CS(=O)(=O)c1ccc(OCc2nnc3n2N=C(c2ccc(O)c(C(N)=O)c2)CS3)cc1
4,6.25,CS(=O)(=O)c1ccc(OCc2nnc3sc(-c4cccc(Cl)c4Cl)nn23)cc1
5,12.5,CS(=O)(=O)c1ccc(OCc2nnc3sc(-c4ccccc4)nn23)cc1
6,25,CSc1ccc(OCc2nnc3n2N=C(c2ccc(O)c(C(N)=O)c2)CS3)cc1

# Test system: Aspergillus flavus
# Experiment: Antifungal activity against Aspergillus flavus NCIM 524
# Assay type: functional
# Settings: not given
# In short: (§2)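 Agar-well diffusion on Sabouraud agar at pH 5.7. Plates were lawned with a saline spore suspension (one loopful in 3 ml), decanted and dried 1 h at 37 °C. Compounds in DMSO went into punched wells, with a DMSO solvent control. Plates were run in triplicate and kept at 37 °C for 3-4 days, with inhibition-zone diameter as read-out.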
row,SMILES,inhibition zone (IZ) [mm]
1,CSc1ccc(OCc2nnc3sc(-c4ccccc4)nn23)cc1,16
2,CCSc1ccc(OCc2nnc3sc(-c4ccccc4N)nn23)cc1,<10
3,CS(=O)(=O)c1ccc(OCc2nnc3n2N=C(c2ccc(O)c(C(N)=O)c2)CS3)cc1,11
4,CS(=O)(=O)c1ccc(OCc2nnc3sc(-c4cccc(Cl)c4Cl)nn23)cc1,16
5,CS(=O)(=O)c1ccc(OCc2nnc3sc(-c4ccccc4)nn23)cc1,11
6,CSc1ccc(OCc2nnc3n2N=C(c2ccc(O)c(C(N)=O)c2)CS3)cc1,<10

# Same assay, conditions: Aspergillus flavus, NCIM 524
row,MIC [µg/mL],SMILES
1,6.25,CSc1ccc(OCc2nnc3sc(-c4ccccc4)nn23)cc1
2,25,CCSc1ccc(OCc2nnc3sc(-c4ccccc4N)nn23)cc1
3,12.5,CS(=O)(=O)c1ccc(OCc2nnc3n2N=C(c2ccc(O)c(C(N)=O)c2)CS3)cc1
4,6.25,CS(=O)(=O)c1ccc(OCc2nnc3sc(-c4cccc(Cl)c4Cl)nn23)cc1
5,12.5,CS(=O)(=O)c1ccc(OCc2nnc3sc(-c4ccccc4)nn23)cc1
6,25,CSc1ccc(OCc2nnc3n2N=C(c2ccc(O)c(C(N)=O)c2)CS3)cc1

# Test system: Aspergillus fumigatus
# Experiment: Antifungal activity against Aspergillus fumigatus NCIM 902
# Assay type: functional
# Settings: not given
row,SMILES,inhibition zone (IZ) [mm]
1,CSc1ccc(OCc2nnc3sc(-c4ccccc4)nn23)cc1,16
2,CCSc1ccc(OCc2nnc3sc(-c4ccccc4N)nn23)cc1,<10
3,CS(=O)(=O)c1ccc(OCc2nnc3n2N=C(c2ccc(O)c(C(N)=O)c2)CS3)cc1,11
4,CS(=O)(=O)c1ccc(OCc2nnc3sc(-c4cccc(Cl)c4Cl)nn23)cc1,16
5,CS(=O)(=O)c1ccc(OCc2nnc3sc(-c4ccccc4)nn23)cc1,11
6,CSc1ccc(OCc2nnc3n2N=C(c2ccc(O)c(C(N)=O)c2)CS3)cc1,<10

# Same assay, conditions: Aspergillus fumigatus, NCIM 902
row,MIC [µg/mL],SMILES
1,6.25,CSc1ccc(OCc2nnc3sc(-c4ccccc4)nn23)cc1
2,25,CCSc1ccc(OCc2nnc3sc(-c4ccccc4N)nn23)cc1
3,12.5,CS(=O)(=O)c1ccc(OCc2nnc3n2N=C(c2ccc(O)c(C(N)=O)c2)CS3)cc1
4,6.25,CS(=O)(=O)c1ccc(OCc2nnc3sc(-c4cccc(Cl)c4Cl)nn23)cc1
5,12.5,CS(=O)(=O)c1ccc(OCc2nnc3sc(-c4ccccc4)nn23)cc1
6,25,CSc1ccc(OCc2nnc3n2N=C(c2ccc(O)c(C(N)=O)c2)CS3)cc1

# Test system: Talaromyces marneffei
# Experiment: Antifungal activity against Penicillium marneffei
# Assay type: functional
# Settings: not given
# In short: as §2
row,SMILES,inhibition zone (IZ) [mm]
1,CSc1ccc(OCc2nnc3sc(-c4ccccc4)nn23)cc1,16
2,CCSc1ccc(OCc2nnc3sc(-c4ccccc4N)nn23)cc1,<10
3,CS(=O)(=O)c1ccc(OCc2nnc3n2N=C(c2ccc(O)c(C(N)=O)c2)CS3)cc1,<10
4,CS(=O)(=O)c1ccc(OCc2nnc3sc(-c4cccc(Cl)c4Cl)nn23)cc1,16
5,CS(=O)(=O)c1ccc(OCc2nnc3sc(-c4ccccc4)nn23)cc1,<10
6,CSc1ccc(OCc2nnc3n2N=C(c2ccc(O)c(C(N)=O)c2)CS3)cc1,<10

# Same assay, conditions: Talaromyces marneffei
row,MIC [µg/mL],SMILES
1,6.25,CSc1ccc(OCc2nnc3sc(-c4ccccc4)nn23)cc1
2,25,CCSc1ccc(OCc2nnc3sc(-c4ccccc4N)nn23)cc1
3,25,CS(=O)(=O)c1ccc(OCc2nnc3n2N=C(c2ccc(O)c(C(N)=O)c2)CS3)cc1
4,6.25,CS(=O)(=O)c1ccc(OCc2nnc3sc(-c4cccc(Cl)c4Cl)nn23)cc1
5,25,CS(=O)(=O)c1ccc(OCc2nnc3sc(-c4ccccc4)nn23)cc1
6,25,CSc1ccc(OCc2nnc3n2N=C(c2ccc(O)c(C(N)=O)c2)CS3)cc1

# Test system: Trichophyton benhamiae
# Experiment: Antifungal activity against Trichophyton mentagrophytes
# Assay type: functional, Arthroderma benhamiae
# Settings: not given
# In short: as §2
row,SMILES,inhibition zone (IZ) [mm]
1,CSc1ccc(OCc2nnc3sc(-c4ccccc4)nn23)cc1,16
2,CCSc1ccc(OCc2nnc3sc(-c4ccccc4N)nn23)cc1,<10
3,CS(=O)(=O)c1ccc(OCc2nnc3n2N=C(c2ccc(O)c(C(N)=O)c2)CS3)cc1,11
4,CS(=O)(=O)c1ccc(OCc2nnc3sc(-c4cccc(Cl)c4Cl)nn23)cc1,16
5,CS(=O)(=O)c1ccc(OCc2nnc3sc(-c4ccccc4)nn23)cc1,11
6,CSc1ccc(OCc2nnc3n2N=C(c2ccc(O)c(C(N)=O)c2)CS3)cc1,<10

# Same assay, conditions: Trichophyton benhamiae
row,MIC [µg/mL],SMILES
1,6.25,CSc1ccc(OCc2nnc3sc(-c4ccccc4)nn23)cc1
2,25,CCSc1ccc(OCc2nnc3sc(-c4ccccc4N)nn23)cc1
3,12.5,CS(=O)(=O)c1ccc(OCc2nnc3n2N=C(c2ccc(O)c(C(N)=O)c2)CS3)cc1
4,6.25,CS(=O)(=O)c1ccc(OCc2nnc3sc(-c4cccc(Cl)c4Cl)nn23)cc1
5,12.5,CS(=O)(=O)c1ccc(OCc2nnc3sc(-c4ccccc4)nn23)cc1
6,25,CSc1ccc(OCc2nnc3n2N=C(c2ccc(O)c(C(N)=O)c2)CS3)cc1
